In the library only some 1% were active in any assay of this set; here they are far more common.
RAD54 branch = RAD54 (human) branch migration inhibition; RAD54 Holliday junction branch migration, FAM/BHQ fluorescence; inhibition, % at 10.4 µM; 360,000 compounds, 0.14% hits; AID 602329;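 active = mean normalized replicate activity at least 40 and at least half of replicates scoring 40 or more; inconclusive = only one of the two criteria met; inactive = mean below 40 and under half of replicates reaching 40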;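 note: 0% = median of neutral control wells and 100% = median of positive control wells; inhibitors cause a drop in the FAM fluorescence signal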
Target sequence (Q92698 whole entry, looked up): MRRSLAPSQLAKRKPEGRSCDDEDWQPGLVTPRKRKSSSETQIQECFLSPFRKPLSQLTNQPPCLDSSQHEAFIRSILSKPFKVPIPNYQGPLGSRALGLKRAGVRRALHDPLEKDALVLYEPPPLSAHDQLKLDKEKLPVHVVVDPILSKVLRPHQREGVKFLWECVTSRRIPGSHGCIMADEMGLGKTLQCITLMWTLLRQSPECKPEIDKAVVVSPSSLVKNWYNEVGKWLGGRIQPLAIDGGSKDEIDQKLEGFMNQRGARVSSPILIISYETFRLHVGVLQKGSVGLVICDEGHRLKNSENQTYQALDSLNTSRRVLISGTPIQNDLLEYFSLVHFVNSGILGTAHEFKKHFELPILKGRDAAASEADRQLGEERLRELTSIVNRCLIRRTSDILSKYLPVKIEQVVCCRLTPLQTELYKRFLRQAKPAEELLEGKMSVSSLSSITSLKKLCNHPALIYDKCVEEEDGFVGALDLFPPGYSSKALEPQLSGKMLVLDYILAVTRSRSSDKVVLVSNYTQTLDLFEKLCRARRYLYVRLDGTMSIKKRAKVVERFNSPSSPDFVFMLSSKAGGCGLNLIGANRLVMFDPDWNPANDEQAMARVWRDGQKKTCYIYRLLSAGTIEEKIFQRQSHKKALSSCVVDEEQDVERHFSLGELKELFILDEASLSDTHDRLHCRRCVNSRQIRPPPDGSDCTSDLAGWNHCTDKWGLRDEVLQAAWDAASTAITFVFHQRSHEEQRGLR
VIM-2 inhibitor = inhibitors of Pseudomonas aeruginosa VIM-2 metallo-beta-lactamase; inhibition, % at 5.6 µM; purified VIM-2, nitrocefin hydrolysis, epi-absorbance fluorescence; 290,000 compounds, 0.89% hits; AID 1527;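 active = inhibition above the mean of all tested compounds plus 3 SD, cutoff set per screening run, cut at about 7.5% in these data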;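 note: red hydrolysis product quenches plate fluorescence so inhibitors raise well fluorescence; 0% = enzyme with DMSO and 100% = DMSO without enzyme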
PvdQ acylase = blocks Pseudomonas aeruginosa PvdQ acylase activity. AID 488965. purified PvdQ acylase, fluorescence plate reader. 340,000 compounds, 0.063% hits. inhibition, % at 10 µM; in the data active = inhibition above about 30%, passing the limit was not always enough; inconclusive = no clear call, values can overlap the other calls;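 note: 0% = vehicle neutral wells and 100% = reference inhibitor wells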
IMP-1 inh = blocks Pseudomonas aeruginosa IMP-1 metallo-beta-lactamase | purified IMP-1, nitrocefin hydrolysis, epi-absorbance fluorescence | inhibition, % at 5.6 µM | 290,000 compounds, 0.45% hits | AID 1556;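 active = inhibition above the mean plus 3 SD of all compounds in the same screening run, cut at about 4.5% in these data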;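 note: 0% = IMP-1 with DMSO and 100% = DMSO wells lacking enzyme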
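System – purified recombinant IMP-1 beta-lactamase · Input – IMP-1 dispensed at 0.2 nM · Timing – 15 min preincubation plus 25 min reaction at 25 °C · Signal – Epi-absorbance fluorescence, 480 nm excitation, 530 nm emission · Measure – percent IMP-1 inhibition derived from blank-referenced optical density · Controls – Enzyme-plus-DMSO low control, enzyme-free DMSO high control · Replication – singlicate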
DNA FID counter = displaces DNA intercalator in HCV helicase counter-screen. DNA fluorescent intercalator displacement, fluorescence. inhibition, % at 7.9 µM. AID 1845. 290,000 compounds, 0.17% hits; in the data active = inhibition above about 37%;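 note: 0% = vehicle and 100% = reference compound; higher means more ethidium bromide displaced from hairpin DNA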
The depositor's hits bear a star; ? = inconclusive; . = not tested or not shown.

SMILES	RAD54 branch	VIM-2 inhibitor	PvdQ acylase	IMP-1 inh	DNA FID counter
Cc1ccc(-c2nn(C)c(=O)c3ccccc23)cc1S(=O)(=O)NCCO	-9	-2	-4	-3	-21
O=C(C=Cc1cccs1)c1ccc(Cl)s1	-2	.	4	.	.
CC(C)Nc1nc(Cl)nc(N(C#N)CN2C(=O)c3ccccc3C2=O)n1	.	-4	9	-3	-2
Cc1nn2c(-c3ccccc3)nnc2c2ccccc12	-1	7	-11	-5	-12
COCCNC(=O)c1cc2c(=O)n3cccc(C)c3nc2n1C	6	.	-13	.	.
Cn1c(C(=O)NCCN2CCOCC2)cc2c(=O)n(C)c3ccccc3c21	34	13*	4	-3	1
CNc1ccccc(C(=O)/C=C/c2ccccc2OC)c1=O	.	-2	-11	2	-23
CCOC(=O)C1CSc2[nH]c(=O)sc2C1c1ccccc1 (stereo not given)	1	1	-10	-3	-23
COc1ccc(S(=O)(=O)N[C@H]2CC[C@@H](CCn3cc(C(C)C)nn3)O[C@H]2CO)cc1	-4	.	.	.	.
CCC1CCCCN1CCCNC(=O)c1cn(CC)c2ccc(S(=O)(=O)N3CCc4ccccc4C3)cc2c1=O (stereo not given)	-5	2	7	2	49*
CCN1[C@H](C(=O)N(C)C)[C@@H](CO)[C@@H]2Cn3c(ccc(C4=CCCC4)c3=O)[C@@H]21	2	.	.	.	.
O=C(CSc1n[nH]c(=O)[nH]c1=O)Nc1ccc(C(=O)O)cc1	.	1	-7	7.7*	-6
CCN(CC)CCCN(Cc1cc2cc3c(cc2[nH]c1=O)OCO3)C(=S)NCCCN(C)C	15	4	-10	-2	24
Cc1noc(C)c1S(=O)(=O)Nc1ccc2c(c1)CC(=O)N([C@H](C)CO)C[C@H](C)[C@@H](CN(C)C(=O)Nc1ccc3c(c1)OCO3)O2	4	.	.	.	.
C[C@@H]1CN([C@H](C)CO)C(=O)c2cc(NC(=O)CCCN(C)C)ccc2O[C@H]1CN(C)C(=O)Nc1ccc(F)cc1	1	.	.	.	.
CCOc1ccccc1CN1CCC(CO)(CCOc2ccccc2)CC1	.	-1	-11	1	42*
Cc1ccc(CNC(=O)c2cc3c(=O)n(C)c4ccccc4c3n2C)cc1	8	0	-2	-3	-1
Cc1ccc(C2C(C(=O)c3cccs3)=C(O)C(=O)N2c2nnc(C)s2)cc1 (stereo not given)	.	20*	18	20*	-7
COc1ccc(-c2cc(C(=O)Nc3cc(C)ccc3O)no2)cc1	0	-3	1	-1	-2
Cc1ccc(CCNC(=O)C2CCN(S(=O)(=O)c3cccc4cccnc34)CC2)cc1	-9	-7	-15	-2	-47
Cc1ccc2c(c1)c1ccc3c(c1n2C)C(=O)C=CC3=O	-10	12*	-17	-1	-5
COc1ccc(NC(=O)Nc2ccc3c(c2)C(=O)N([C@H](C)CO)C[C@H](C)[C@H](CN(C)S(=O)(=O)c2ccc(Cl)cc2)O3)cc1	-4	.	.	.	.
CN(C)C(=O)[C@@H]1[C@@H](CO)[C@@H]2Cn3c(ccc(C4=CCCC4)c3=O)[C@@H]2N1C(=O)Cc1cccnc1	-5	.	.	.	.
O=C(Nc1ccc2c(c1)OCO2)N[C@@H]1CC[C@@H](CCNC(=O)C2CCC2)O[C@H]1CO	-7	.	.	.	.
Oc1c(CN2CCCCC2)cc(COCc2ccccc2)c2cccnc12	12	12*	1	-2	-5
SMILES	RAD54 branch	VIM-2 inhibitor	PvdQ acylase	IMP-1 inh	DNA FID counter
CN(Cc1c(O)ccc2c1oc(=O)c1ccccc12)C1CCCCC1	41	8.7*	8	1	11
COC(=O)c1cc(-c2ccc(OC)cc2)on1	1	-1	95*	-3	3
Cc1cc2cc(CN(Cc3cccs3)C(=S)NCc3ccco3)c(=O)[nH]c2cc1C	-2	8.6*	-4	-1	-30
c1csc(-c2nn3cnnc3c3ccccc23)c1	.	12*	-6	-3	-2
C#CCOCCOCCOCCNc1nc(N2CCN(C(=O)[C@H](Cc3cc4ccccc4[nH]3)n3cc([C@@H](N)CC(C)C)nn3)CC2)nc(N2CCN(C(=O)[C@H](Cc3cc4ccccc4[nH]3)n3cc([C@@H](N)CC(C)C)nn3)CC2)n1	-4	1	4	-3	64*
Cc1cc2n(c(=O)c1C#N)CCCN2c1cccc(Cl)c1	5	10*	-6	3	-11
COc1ccc2c(c1)c(C(=O)OCCN(C)C)c(C)n2C	59*	2	-13	-4	11
O=C(CCN1C(=O)/C(=C\C=C\c2ccccc2)SC1=S)Nc1cccc(C(=O)O)c1	5	-1	-3	4	3
Cc1c(OCC(=O)N2CCC(C(=O)O)CC2)ccc2c3c(c(=O)oc12)CCC3	-7	9.9*	-12	-3	-30
COC1=C(Nc2ccc(C)cc2)C(=O)c2ccccc2C1=O	.	7	-9	-2	5
COc1ccc(CN(C)C[C@H]2Oc3ccc(NC(=O)Cn4cnnn4)cc3C(=O)N([C@@H](C)CO)C[C@H]2C)cc1	4	.	.	.	.
O=[N+]([O-])c1ccc(-c2cccnc2)cc1	0	.	49*	.	.
Cc1coc2c(C)c3oc(=O)c(CCC(=O)NCCCN4CCOCC4)c(C)c3cc12	10	11*	-8	-1	7
COc1ccc(N/C=C/c2nc(SC)nnc2C)cc1	-10	7.8*	-12	-2	-8
Cc1ccc(C(=O)N/C(=C\c2ccc(-c3cccc([N+](=O)[O-])c3)o2)C(=O)NCCCN(C)C)cc1	19	-2	-12	-5	31
Cc1c(CCC(=O)NCCCn2ccnc2)c(=O)oc2c(C)c3occ(C(C)(C)C)c3cc12	-9	8.1*	-3	1	38*
Nc1nonc1C(=O)NCCNCc1cc(Br)ccc1OCc1ccccc1F	10	1	1	2	40*
COc1ccc2nc3cccc(OC)c3nc2c1	7	7.7*	-13	0	5
CCCN1CCN(CCCNC(=O)c2ccccc2NC(=O)C2=C(C)OCCS2)CC1	0	1	10	-2	10
COc1cccc(-c2cn(CC[C@@H]3CC[C@H](NC(=O)CC4CC4)[C@H](CO)O3)nn2)c1	-11	.	.	.	.
c1csc(-c2nnc(N3CCCCCC3)c3ccccc23)c1	.	-2	-14	-4	-3
COc1cc(/C=C2/SC(=S)N(Cc3ccccc3)C2=O)ccc1O	-6	3	5	4.7*	23
NC(=O)N/N=C/c1coc2ccc3ccccc3c2c1=O	.	-3	-15	-3	1
Cc1ccc(NC(=O)C2=C(C(=O)O)CCCC2)cc1F	10	1	-8	7.9*	-2
COCCN1C(=O)/C(=C/c2ccc(N3CCCC3)cc2)SC1=S	.	5	-28	4.5*	-11
O=C(O)C1CCN(c2nc(-c3ccccc3)nc3c2oc2ccccc23)CC1	9	0	-11	-1	-9

Screens (PubChem BioAssay)
